Consider one compound from ChEMBL document CHEMBL4190252, “Synthesis, antitumor activity and CDK1 inhibiton of new thiazole nortopsentin analogues” (Eur J Med Chem, 2017).

A word on the IC50: it is the midpoint of a concentration-inhibition curve.

Structures are written as SMILES.

The experiment deals with Cyclin-dependent kinase 1/cyclin B1 (Homo sapiens, UniProt P06493). In words: Inhibition of recombinant human full length His-tagged CDK1/cyclin B expressed in baculovirus expression system after 60 mins in presence of omnia peptide substrate by fluorescence based assay. In a few lines: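 Recombinant human CDK1/cyclin B in kinase buffer with Omnia peptide substrate, ATP and DTT, with inhibitor at 0.1–10 µM. Reactions ran for 60 min at 30 °C, with fluorescence read at ex 360/em 485 nm. Initial velocity came from the RFU-versus-time slope and was plotted against concentration for a dose-response IC50 fit. Values are mean±SD of two determinations.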
Sequence of Cyclin-dependent kinase 1/cyclin B1 (P06493 whole entry): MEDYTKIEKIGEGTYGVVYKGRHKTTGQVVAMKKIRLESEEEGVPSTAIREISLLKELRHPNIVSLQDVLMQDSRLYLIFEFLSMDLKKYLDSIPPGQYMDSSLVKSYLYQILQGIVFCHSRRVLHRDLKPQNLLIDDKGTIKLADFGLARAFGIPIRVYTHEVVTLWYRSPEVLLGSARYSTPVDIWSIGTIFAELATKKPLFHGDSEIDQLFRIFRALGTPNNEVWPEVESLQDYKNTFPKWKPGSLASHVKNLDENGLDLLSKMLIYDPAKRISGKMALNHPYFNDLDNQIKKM
Sequence of Cyclin-dependent kinase 1/cyclin B1 (P14635 whole entry, further chain): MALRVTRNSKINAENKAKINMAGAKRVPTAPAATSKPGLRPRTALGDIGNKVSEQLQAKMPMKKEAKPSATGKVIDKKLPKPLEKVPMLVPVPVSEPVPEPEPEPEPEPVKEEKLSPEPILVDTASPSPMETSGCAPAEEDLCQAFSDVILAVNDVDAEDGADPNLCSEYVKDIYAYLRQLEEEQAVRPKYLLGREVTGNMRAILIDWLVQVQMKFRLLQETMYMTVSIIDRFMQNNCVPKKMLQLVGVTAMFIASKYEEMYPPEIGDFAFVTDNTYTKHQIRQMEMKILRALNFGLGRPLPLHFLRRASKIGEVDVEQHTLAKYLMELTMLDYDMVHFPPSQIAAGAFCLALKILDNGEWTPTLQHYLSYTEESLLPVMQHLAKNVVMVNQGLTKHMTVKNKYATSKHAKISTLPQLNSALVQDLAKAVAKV

As for `Cn1cc(-c2nc(-c3cn(C)c4ncccc34)cs2)c2cc(F)ccc21`, the half-maximal inhibitory concentration (IC50) was 970 nM.
